Laboratory results reported in ChEMBL document CHEMBL2177027, “Exploring the directionality of 5-substitutions in a new series of 5-alkylaminopyrazolo[4,3-e]1,2,4-triazolo[1,5-c]pyrimidine as a strategy to design novel human a(3) adenosine receptor antagonists” (J Med Chem, 2012).

Assays:
[1] = Selectivity ratio of Ki for human adenosine A1 receptor expressed in CHO cell membrane to Ki for human adenosine A2A receptor expressed in CHO cell membrane; format: cell-based
[2] = Selectivity ratio of Ki for human adenosine A2A receptor expressed in CHO cell membrane to Ki for human adenosine A3 receptor expressed in CHO cell membrane; format: cell-based
[3] = biological target: Adenosine receptors; A1 & A3 (Homo sapiens) (UniProt P30542+P0DMS8); assay: Selectivity ratio of Ki for human adenosine A1 receptor expressed in CHO cell membrane to Ki for human adenosine A3 receptor expressed in CHO cell membrane; format: cell-based
Adenosine receptor A2a = Adenosine receptor A2a (Homo sapiens, UniProt P29274); assay: Displacement of [3H]NECA from human adenosine A2A receptor expressed in CHO cell membrane; format: cell membranes
Adenosine receptor A2a, sequence (P29274 whole entry, the tested form may be a part): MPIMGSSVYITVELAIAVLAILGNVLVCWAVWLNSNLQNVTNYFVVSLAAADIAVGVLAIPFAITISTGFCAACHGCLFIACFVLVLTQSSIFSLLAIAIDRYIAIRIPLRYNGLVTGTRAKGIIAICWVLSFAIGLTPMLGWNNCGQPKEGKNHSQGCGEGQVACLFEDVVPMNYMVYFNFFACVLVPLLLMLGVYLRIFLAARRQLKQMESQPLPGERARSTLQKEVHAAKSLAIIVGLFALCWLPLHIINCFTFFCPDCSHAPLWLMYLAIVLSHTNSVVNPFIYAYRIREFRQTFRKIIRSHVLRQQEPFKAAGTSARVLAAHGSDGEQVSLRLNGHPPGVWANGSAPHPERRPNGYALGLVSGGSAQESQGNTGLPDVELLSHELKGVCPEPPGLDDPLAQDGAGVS
Procedure, shortened: (§1)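 CHO cells stably transfected with the human receptor subtype. Membranes were prepared by a 1000g spin to clear fragments and nuclei, then pelleted from the supernatant at 100 000g. Pellet was resuspended in the respective binding buffer, frozen in liquid nitrogen and stored until radioligand competition binding.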

Adenosine receptor A2b = biological target: T1, Adenosine receptor A2b (Homo sapiens, UniProt P29275); assay: Antagonist activity at human adenosine A2B receptor expressed in CHO cells assessed as NECA-induced adenylate cyclase activity; format: functional, cell-based
T1 sequence (P29275 whole entry): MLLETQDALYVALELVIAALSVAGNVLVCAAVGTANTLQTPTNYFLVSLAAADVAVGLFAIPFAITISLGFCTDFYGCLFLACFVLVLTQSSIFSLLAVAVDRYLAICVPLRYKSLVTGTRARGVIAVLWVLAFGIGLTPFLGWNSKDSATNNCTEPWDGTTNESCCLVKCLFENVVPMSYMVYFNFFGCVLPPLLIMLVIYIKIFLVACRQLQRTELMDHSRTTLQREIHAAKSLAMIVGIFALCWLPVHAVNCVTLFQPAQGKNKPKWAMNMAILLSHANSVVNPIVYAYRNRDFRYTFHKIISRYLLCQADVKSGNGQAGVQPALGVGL
Procedure, shortened: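 Membranes from stably transfected CHO cells made with a single high-speed spin of the homogenate. Incubated 20 min with about 150 000 cpm [α-³²P]ATP in mixture lacking EDTA and NaCl. IC50 taken from concentration-dependent inhibition of NECA-stimulated adenylyl cyclase using Hill equation.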

Adenosine receptor A1 = biological target: T2, Adenosine receptor A1 (Homo sapiens, UniProt P30542); assay: Displacement of [3H]CCPA from human adenosine A1 receptor expressed in CHO cell membrane; format: cell membranes; procedure, shortened: as §1
T2 sequence (P30542 whole entry): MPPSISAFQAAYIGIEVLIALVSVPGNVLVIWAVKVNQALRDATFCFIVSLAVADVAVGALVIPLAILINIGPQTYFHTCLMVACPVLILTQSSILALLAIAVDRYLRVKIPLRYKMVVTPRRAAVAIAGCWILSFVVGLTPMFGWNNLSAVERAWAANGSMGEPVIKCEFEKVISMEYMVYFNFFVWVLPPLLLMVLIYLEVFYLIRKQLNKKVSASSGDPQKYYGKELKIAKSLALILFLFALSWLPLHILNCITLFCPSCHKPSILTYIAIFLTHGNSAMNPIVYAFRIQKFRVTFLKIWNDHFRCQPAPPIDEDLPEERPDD

Adenosine receptor A3 = biological target: T3, Adenosine receptor A3 (Homo sapiens, UniProt P0DMS8); assay: Displacement of [3H]NECA from human adenosine A3 receptor expressed in CHO cell membrane; format: cell membranes; procedure, shortened: as §1
T3 sequence (P0DMS8 whole entry): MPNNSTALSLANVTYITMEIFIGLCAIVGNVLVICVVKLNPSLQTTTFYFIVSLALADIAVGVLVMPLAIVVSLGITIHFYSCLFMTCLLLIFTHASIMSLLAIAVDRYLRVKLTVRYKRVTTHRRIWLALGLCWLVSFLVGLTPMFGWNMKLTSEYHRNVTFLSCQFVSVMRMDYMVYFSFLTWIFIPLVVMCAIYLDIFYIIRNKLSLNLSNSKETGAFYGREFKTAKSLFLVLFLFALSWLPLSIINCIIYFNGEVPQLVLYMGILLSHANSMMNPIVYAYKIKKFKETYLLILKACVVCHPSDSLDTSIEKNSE

| Compound | Ratio Ki [3] | Ki (Adenosine receptor A2a) | Ki (Adenosine receptor A2b) | Ki (Adenosine receptor A1) | Ki (Adenosine receptor A3) | Ratio Ki [1] | Ratio Ki [2] |
| --- | --- | --- | --- | --- | --- | --- | --- |
| CCCCN(C)c1nc2nn(C)cc2c2nc(-c3ccco3)nn12 | 28.9 | 1380 nM | > 10000 nM | 1060 nM | 36.7 nM | 0.77 | 37.6 |
| Cn1cc2c(nc(N(Cc3ccccc3)Cc3ccccc3)n3nc(-c4ccco4)nc23)n1 | 1.76 | 1150 nM | > 10000 nM | 711 nM | 404 nM | 0.62 | 2.85 |
| Cn1cc2c(nc(NC3CCCCCCC3)n3nc(-c4ccco4)nc23)n1 | 31.2 | 279 nM | > 10000 nM | 484 nM | 15.5 nM | 1.73 | 18 |
| Cn1cc2c(nc(NCCO)n3nc(-c4ccco4)nc23)n1 | 2.1 | 157 nM | 7470 nM | 649 nM | 309 nM | 4.13 | 0.51 |
| COc1nc2nn(C)cc2c2nc(-c3ccco3)nn12 | > 36.5 | > 30000 nM | > 10000 nM | > 30000 nM | 822 nM | – | > 36.5 |
| Cn1cc2c(nc(NCc3ccc(Cl)cc3)n3nc(-c4ccco4)nc23)n1 | 162 | 75.4 nM | 2620 nM | 322 nM | 1.99 nM | 4.27 | 37.9 |
| COc1ccc(CCNc2nc3nn(C)cc3c3nc(-c4ccco4)nn23)cc1OC | 42 | 92.5 nM | 3880 nM | 1580 nM | 37.6 nM | 17.1 | 2.46 |
| Cc1ccc(CNc2nc3nn(C)cc3c3nc(-c4ccco4)nn23)cc1 | 503 | 117 nM | 3940 nM | 538 nM | 1.07 nM | 4.6 | 109 |
| Cn1cc2c(nc(NCCOc3ccccc3)n3nc(-c4ccco4)nc23)n1 | 16.7 | 121 nM | 7500 nM | 646 nM | 38.6 nM | 5.34 | 3.13 |
| Cn1cc2c(nc(NCCc3c[nH]c4ccccc34)n3nc(-c4ccco4)nc23)n1 | 40.4 | 77 nM | 2870 nM | 1250 nM | 30.9 nM | 16.2 | 2.49 |
| CCCCC(CC)CNc1nc2nn(C)cc2c2nc(-c3ccco3)nn12 (centres undefined) | 158 | 512 nM | > 10000 nM | 605 nM | 3.82 nM | 1.18 | 134 |
| CC[C@H](C)Nc1nc2nn(C)cc2c2nc(-c3ccco3)nn12 | 11.7 | 244 nM | 2600 nM | 129 nM | 11 nM | 0.53 | 22.2 |
| Cn1cc2c(n1)[nH]c(=O)n1nc(-c3ccco3)nc21 | > 5.68 | > 30000 nM | > 10000 nM | > 30000 nM | 5280 nM | – | > 5.68 |
| Cn1cc2c(nc(NC3CCCC3)n3nc(-c4ccco4)nc23)n1 | 10.4 | 130 nM | 2650 nM | 80.1 nM | 7.68 nM | 0.62 | 16.9 |
| Cn1cc2c(nc(NC3CCC3)n3nc(-c4ccco4)nc23)n1 | 9.6 | 83.9 nM | 1110 nM | 169 nM | 17.6 nM | 2.01 | 4.77 |
| CN(C)c1nc2nn(C)cc2c2nc(-c3ccco3)nn12 | 12.1 | 1030 nM | > 10000 nM | 4760 nM | 394 nM | 4.62 | 2.61 |
| CCOc1nc2nn(C)cc2c2nc(-c3ccco3)nn12 | 42.6 | 6120 nM | > 10000 nM | 7750 nM | 182 nM | 1.27 | 33.6 |
| Cn1cc2c(nc(NCCCCO)n3nc(-c4ccco4)nc23)n1 | 4.13 | 251 nM | > 10000 nM | 1040 nM | 252 nM | 4.14 | 1 |
| Cn1cc2c(nc(NC34CC5CC(CC(C5)C3)C4)n3nc(-c4ccco4)nc23)n1 | 87.6 | > 30000 nM | > 10000 nM | 3310 nM | 37.8 nM | – | > 794 |
| CCCCCNc1nc2nn(C)cc2c2nc(-c3ccco3)nn12 | 32.9 | 168 nM | 3980 nM | 481 nM | 14.6 nM | 2.86 | 11.5 |

Continued by falling Ki (Adenosine receptor A2a), values first:

| Ratio Ki [3] | Ki (Adenosine receptor A2a) | Ki (Adenosine receptor A2b) | Ki (Adenosine receptor A1) | Ki (Adenosine receptor A3) | Compound | Ratio Ki [1] | Ratio Ki [2] |
| --- | --- | --- | --- | --- | --- | --- | --- |
| 17.9 | 29900 nM | > 10000 nM | 6560 nM | 367 nM | Cn1cc2c(nc(Cl)n3nc(-c4ccco4)nc23)n1 | 0.22 | 81.5 |
| 11.4 | 7690 nM | > 10000 nM | 15200 nM | 1330 nM | CN1CCN(c2nc3nn(C)cc3c3nc(-c4ccco4)nn23)CC1 | 1.98 | 5.78 |
| 11 | 6430 nM | > 10000 nM | 15000 nM | 1360 nM | CCN(CCO)c1nc2nn(C)cc2c2nc(-c3ccco3)nn12 | 2.33 | 4.73 |
| 11.1 | 701 nM | > 10000 nM | 265 nM | 23.8 nM | CCCCCCC(C)Nc1nc2nn(C)cc2c2nc(-c3ccco3)nn12 (centres undefined) | 0.38 | 29.4 |
| 93.6 | 593 nM | > 10000 nM | 17500 nM | 187 nM | Cn1cc2c(nc(NCc3ccc(-c4ccccc4)cc3)n3nc(-c4ccco4)nc23)n1 | 29.5 | 3.17 |
| 56.4 | 352 nM | > 10000 nM | 2150 nM | 38.1 nM | Cn1cc2c(nc(N3CCCCC3)n3nc(-c4ccco4)nc23)n1 | 6.11 | 9.24 |
| 27.8 | 272 nM | 4810 nM | 165 nM | 5.93 nM | CC[C@@H](C)Nc1nc2nn(C)cc2c2nc(-c3ccco3)nn12 | 0.61 | 45.9 |
| 6.81 | 185 nM | 8500 nM | 2750 nM | 404 nM | CONc1nc2nn(C)cc2c2nc(-c3ccco3)nn12 | 14.9 | 0.46 |
| 3.52 | 147 nM | 5260 nM | 133 nM | 37.8 nM | CC(CCc1ccccc1)Nc1nc2nn(C)cc2c2nc(-c3ccco3)nn12 (centres undefined) | 0.9 | 3.89 |
| 167 | 87.5 nM | 3180 nM | 823 nM | 4.93 nM | Cn1cc2c(nc(NCc3ccc(F)cc3)n3nc(-c4ccco4)nc23)n1 | 9.41 | 17.8 |
| 1130 | 55.2 nM | 5290 nM | 338 nM | 0.3 nM | C[C@H](Nc1nc2nn(C)cc2c2nc(-c3ccco3)nn12)c1ccccc1 | 6.12 | 184 |
